Data taken from article PMC2605016 (Structure (London, England : 1993), 2008).
Blank lines part the entries; values can stand above or below the molecule they belong to.

Legend:
[1] = CaM pull-down assay with lens membranes; assay type: binding, lamb; details: Ca^2+ treated lens pellets, molar excess EGTA, data not shown
Procedure, shortened: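 Lamb lens fiber-cell membranes (2mg/ml total protein) were incubated with recombinant vertebrate CaM (0.67mg/ml) in 10mM Tris pH 8.0, 10mM CaCl2 for 30 minutes at 37°C. Binding was stopped on ice, and free CaM was removed by centrifugation at 10,000xg with 4 pellet washes. Molar excess EGTA was then added to the Ca2+-treated pellets. CaM was detected by SDS-PAGE with silver staining and by western blot.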

15N-CaM = 15N-CaM (Homo sapiens, UniProt P0DP23); test: NMR titration of 15N-CaM with AQP0 peptides; assay type: binding, vertebrate; details: 25°C, pH 6.5, Ca^2+, data not shown
calmodulin (CaM) = test: 15N-HSQC NMR titration of 15N-CaM; details: reference: unmodified AQP0CBD peptide, second binding event (1:2); sites S235

Molecule: O=C(O)CN(CCOCCOCCN(CC(=O)O)CC(=O)O)CC(=O)O [EGTA]
- removal of membrane-bound CaM by EGTA [1]: efficiently removed

- interaction of control peptide with CaM (15N-CaM): no interaction
Molecule: AQP0loop: peptide corresponding to a cytosolic AQP0 loop, residues 148–158, negative control (TYDERRNGRLG)

- KD (calmodulin (CaM)): weaker; reference 6.5 ± 5.5 × 10−6
Molecule: Aquaporin-0 (AQP0, MIP) 223-242 (from UniProt Q6J8I9) S235-P peptide, second binding event (1:2)
